GRIN3A LBD mod = modulates the human NR3A ligand-binding domain; NR3A LBD differential scanning fluorimetry, Tm shift; 0% = protein alone, 100% = glycine-bound protein; Tm shift relative to glycine control, % at 25 µM; actives 2.5% (n = 340,000); AID 1259313;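 active = melting temperature shift of at least 10% of the positive control shift, at one fixed dose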
MPTP inh = inhibitors of mitochondrial permeability transition pore; inhibition, % at 10 µM; isolated mouse mitochondria, Ca2+ swelling absorbance, 30 min; AID 602449; actives 1.4% (n = 360,000);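 active = inhibition of 50% or more, scaled per plate between neutral and stimulator controls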
SKN-1 inh = inhibitors of C. elegans SKN-1; inhibition, % at 21.8 µM; C. elegans VP596 Pgst-4::GFP/RFP ratio, acrylamide-induced, 24 h; actives 0.49% (n = 360,000);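 active = interference check ratio from 0.5 to 1.5 plus GFP to RFP signal ratio inhibition reaching or exceeding a fixed threshold, cut at about 30% in these data, passing the limit was not always enough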
MT1-MMP act inh = blocks activation of human MT1-MMP; GFP/RFP ratio change, % at 20 µM; P50281; actives 0.061% (n = 360,000); HT1080 RFP-PRO-GFP cells, GFP/RFP ratio fluorescence, overnight; percent of plate control window, DMSO zero; AID 651647;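 active = GFP/RFP ratio change of at least 30% with cell ATP level not reduced by more than half and red fluorescence within 50% of control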
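Read-out: GFP/RFP fluorescence ratio; Test system: RFP-PRO-GFP reporter HT1080 cells; Compound dosing: single-point 20 µM compound, 1% DMSO; Times: overnight compound exposure at 37 °C.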
ADAM10 inh = inhibits human ADAM10. O14672. recombinant ADAM10, EDANS/DABCYL FRET peptide cleavage, 3 h. inhibition, % at 7 µM. actives 0.62% (n = 370,000). AID 720582;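 active = inhibition above a per-campaign cutoff equal to the mean of compounds falling between control-based bounds plus 3 SD, cut at about 20% in these data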
ADAM17 inh = ADAM17 inhibition, QFRET primary screen; inhibition, % at 6.95 µM; actives 0.83% (n = 370,000); P78536; recombinant ADAM17, EDANS/DABCYL FRET peptide cleavage; AID 720648;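 active = inhibition above the mean of compounds lying between control limits plus 3 SD, set per campaign, cut at about 8.5% in these data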
Target sequence (P78536 215-824 limits assumed): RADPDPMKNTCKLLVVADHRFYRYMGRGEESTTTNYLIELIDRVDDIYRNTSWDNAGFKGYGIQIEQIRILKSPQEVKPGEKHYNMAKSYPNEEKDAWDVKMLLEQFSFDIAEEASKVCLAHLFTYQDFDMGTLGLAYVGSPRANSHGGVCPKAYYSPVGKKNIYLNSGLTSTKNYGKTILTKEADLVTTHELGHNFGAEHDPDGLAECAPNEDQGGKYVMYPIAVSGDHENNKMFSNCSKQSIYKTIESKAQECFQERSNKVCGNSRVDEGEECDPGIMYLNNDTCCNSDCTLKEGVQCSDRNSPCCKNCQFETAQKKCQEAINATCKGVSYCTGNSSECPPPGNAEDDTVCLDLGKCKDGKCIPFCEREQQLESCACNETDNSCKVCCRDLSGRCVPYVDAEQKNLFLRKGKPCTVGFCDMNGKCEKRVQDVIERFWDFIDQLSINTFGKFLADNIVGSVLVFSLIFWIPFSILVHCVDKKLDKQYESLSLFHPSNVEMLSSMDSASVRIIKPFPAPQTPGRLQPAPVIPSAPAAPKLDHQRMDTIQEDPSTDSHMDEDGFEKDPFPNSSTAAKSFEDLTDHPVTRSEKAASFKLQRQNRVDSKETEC
Hits are given with their value; – = inactive; · = not tested or not shown. Most compounds without a hit are left out; they make up all but 4.7% or so of the library.

SMILES	GRIN3A LBD mod	MPTP inh	SKN-1 inh	MT1-MMP act inh	ADAM10 inh	ADAM17 inh
C/C(=N\Nc1cc(C)nc(-c2ccccc2O)n1)c1ccccc1O	26	–	–	–	–	–
Cc1c(Cl)cccc1NC(=S)Nn1cnnc1	–	–	–	–	–	–
Nc1ccc(C23CC4CC(CC(O)(C4)C2)C3)cc1	16.8	–	–	–	–	–
O=C(OCC12CC3CC(CC(C3)C1)C2)c1ccc(NCc2cc(O)ccc2O)cc1	12	–	–	–	–	–
O=C(CSc1ccc(Cl)cc1)Nc1ccc(N2CCN(c3ccccc3)CC2)c(F)c1	19	–	–	–	–	–
COc1ccc(N2CCN(S(=O)(=O)c3c(C)noc3/C=C/N(C)C)CC2)cc1	–	–	–	–	–	–
O=C(Nc1ccc(Cl)cn1)Nc1ccc(Cl)cn1	29.5	–	–	–	–	–
CC(OC(=O)Cc1c[nH]c2ccccc12)C(=O)N(C)c1ccccc1 (centres undefined)	–	–	–	–	–	–
COc1cccc(/C(C)=N/NC(=O)Cc2c(C)[nH][nH]c2=O)c1	–	–	–	–	–	–
CN(C(=O)/C=C/c1cnc2ccccc2c1)C1CCCCC1	–	–	–	–	–	–
O=C(O)C1Cc2ccccc2CN1C(=O)COc1ccc(Cl)cc1 (centres undefined)	–	–	–	–	–	–
CCCNc1nc(Cl)nc(Nc2ccc(Cl)cc2)n1	–	–	–	–	–	–
CC(C)c1ccc(/C=C2\SC(=O)N(CC(=O)NC3CCS(=O)(=O)C3)C2=O)cc1 (centres undefined)	–	–	–	–	–	–
COc1ccc(NC(=O)/C=C/c2cccc(C(F)(F)F)c2)cn1	11	–	–	–	–	–
CCc1ccc(OCC(=O)Nc2ccc(N3CCN(C(=O)c4ccccc4)CC3)cc2)cc1	–	–	–	–	–	–
Cn1ncc(N=Cc2ccc([N+](=O)[O-])cc2)c1C(=O)Nc1ccccc1	14	–	–	–	–	–
O=C1N(Cc2ccccc2)c2ccccc2C12OCCO2	–	–	–	–	–	–
COc1cccc(NC(=O)CSc2nc3c([nH]c4ccccc43)c(=O)n2C)c1	38	–	–	–	–	–
NC(=S)NN=C1c2cc(OCCN3CCOCC3)ccc2-c2ccc(OCCN3CCOCC3)cc21	–	–	–	–	–	–
O=c1cc(-c2ccccc2)c2ccc(O)cc2o1	10.9	–	–	–	–	–
O=C(CSc1ccccn1)Nc1ccc2c(c1)oc1ccccc12	26	–	–	–	–	–
Oc1ccc(N=Nc2ccc(Br)cc2)c(O)c1	–	–	–	–	–	–
COc1cccc(C(=O)OCC(=O)c2c[nH]c3ccccc23)c1OC	–	–	–	–	–	–
Cc1cccc(N2C(=O)C3C4CC(=O)C(c5ccccc54)C3C2=O)c1C (centres undefined)	10.7	–	–	–	–	–
COc1ccc(O)c(/C=N/Nc2nc(Nc3ccccc3)nc(-n3nc(C)cc3C)n2)c1	–	–	–	–	–	11
SMILES	GRIN3A LBD mod	MPTP inh	SKN-1 inh	MT1-MMP act inh	ADAM10 inh	ADAM17 inh
COc1ccc(C(C)=O)cc1CN1C(=O)C(C)ON=C1c1ncccc1C (centres undefined)	·	–	–	–	–	–
N#Cc1ccc(S(=O)(=O)N2CCc3[nH]c4ccc(F)cc4c3C2)cc1	11.1	–	–	–	–	–
O=C(O)CCCC(=O)Nc1cccc(-c2nc3ccccc3[nH]2)c1	–	–	–	–	–	–
CC(C)C(=O)Nc1ccc(C(=O)NN2C(=O)c3ccccc3C2=O)cc1	13	–	–	–	–	–
COc1ccc(C2NC(=O)NC(C)=C2C(=O)OC2CCCC(C)C2)cc1 (centres undefined)	–	–	–	–	–	–
O=C(O)/C=C/C(=O)Nc1ccc2c(c1)C(=O)c1ccccc1C2=O	–	–	–	–	–	–
O=C(O)c1ccc(NC(=S)NC(=O)c2ccc3ccccc3c2)cc1	17	–	–	–	–	–
Clc1ccc(-c2nnc(SCc3cccc4ccccc34)n2-c2ccc(Cl)cc2)cc1	·	·	·	·	–	–
CCCCNC(=O)Nc1ccccc1C(=O)Nc1ccc(OC)cc1	11	–	–	–	–	–
COc1cc(NS(=O)(=O)c2ccc(NC(=O)c3ccc(F)cc3)cc2)ncn1	12.6	–	–	–	–	–
COc1ccc(NS(=O)(=O)c2cc(Br)cc3c2N(C(C)=O)CC3)cc1	35.2	–	–	–	–	–

Compound activity as filed in PubChem.
